Test results reported in the EternaBench riboswitch data.

System: MS2 coat protein
Assay: apparent Kd, MS2 coat protein; higher = weaker binding; RNA-MaP array; FMN 200 µM where present
Procedure, shortened: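 Binding was read on Illumina sequencing-chip clusters where stalled E. coli RNA polymerase had transcribed each design. A titration of SNAP-549-labelled MS2 coat protein began at 0.7 or 1.5 nM and doubled to 3 µM, once without ligand and once with constant ligand, in 100 mM Tris-HCl pH 7.5, 80 mM KCl, 4 mM MgCl2, BSA, DTT, yeast tRNA and Tween-20. The apparent Kd is the median of filtered per-cluster binding-curve fits, based on green signal normalised to red-channel RNA signal and control-cluster median Fmax.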

[1] = designed as: OFF switch for flavin mononucleotide, no ligand
[2] = ligand present: flavin mononucleotide, designed as: OFF switch for flavin mononucleotide
[3] = designed as: ON switch for flavin mononucleotide, no ligand
[4] = ligand present: flavin mononucleotide, designed as: ON switch for flavin mononucleotide

Sequence	apparent Kd [1] [nM]	apparent Kd [2] [nM]	apparent Kd [3] [nM]	apparent Kd [4] [nM]
AUUUACAAGUAAGGAUAUCGGGUAUAGUUAACUCGAGAAGGUACAUGAGGAUCACCCAUGUAGUAGAUACAUAGAACUGUUUUG	13.6	12.7		
AUUUAGUCAGGAUAUACAUGAGGAUCACCCAUGUAAACUUUUAGUUUAAUUUGAAUGUGUAGAAGGGACAUUUU	28.8	29.8		
AUUUAUAAGUAAGGAUAUCGGUUAUAUUUAAUUCGAGAAGGUACAUGAGGAUCACCCAUGUAAUAAAUAAAUAAAAUUUUUUUU	36.4	28.7		
AUUUCGUCAGGAUAUCCUAGUAAUUGUUUCAUAUUUACAAAGGAGAAGGGACAUGAGGAUCACCCAUGUUGGUC	64.6	116		
AUUUGAAUGUCAGGAUAUGGUAGAUUAUUCUUAUCAGAAGGGAUAAUUAUACUCAAGUACAUGAGGAUCACCCAUGUUAAAUCA			12	12.6
AUUUGUAAUACAGGAUAUGUUAGUUUACAGUAGAUUGGUUAUUACUCAACUACAGAAGGGUAGUACAUGAGGAUCACCCAUGUA			20.7	14.8
AUUUUAAAGGGAGGAUAUACAUGAGGAUCACCCAUGUAAACGUGAGGAUCACCCAUGUUAACAAUGUAGAAGGCCUAUAUCUAU	41.1	31		
AUUUUAAUAUAGGAUAUCGAUUUUAUUAUUUAACGAGAAGGAUAAACAUGAGGAUCACCCAUGUGGUAUCAUGG	158	140		
AUUUUACAUGAGGAUCACCCAUGUUUUGGUGGAUCAGGAUAUAGAUCGGAUGAGUUCUGGCUAGAAGGGAUAUAUA			93.6	86.5
AUUUUGCUCGCAGGAUAUCAGGAAAUGUUGAUCUUCUGUAUCUCCUACAUGAGGAUCACCCAUGUUGAGAAGGGCGAUGGCAAU	106	358		
AUUUUGUGAGGAUAUGUGGCUUCGAUCGUGAGAUCGAGGCUACAGAAGGCACAUGAGGAUCACCCAUGUUCCUA	20.6	206		
CAAAUCUGAGGAUAUCGAUAUUUGUACAUGAGGAUCACCCAUGUCCUAUUUAUUAUAUUUCGAGAAGGCAGUGUAU	19.5	17.2		
CAAGCCAUUCGCAACUGCCGGCCGCAGGAUAUGGGUCGUUUAUACAUGAGGAUCACCCAUGUCGCCUAGAAGGGCGGCUGGGUC			260	38.9
CAAGGGCAUGAGAAGGCAUAAUAUAUAAUACCACAUGUUUACAUGAGGAUCACCCAUGUUACCUAUGAGGAUAUCAUGCCUACA	14.4	12.9		
CAAGGGUUAGGAUAUGGACGCUUAUAUUUGUAGCGGCGAAGCCAGAAGGAACAUGAGGAUCACCCAUGUUGGGA	60.4	108		
CAAUGUCAAAAGGAUAUUGCCAGCAUAAAUGGUCGAGAAGGUUUGACAUGAGGAUCACCCAUGUAAUGAACCUG	14.6	51.2		
CAAUUUAUAACAGGAUAUGUAAUACAAUAGUUAAUAGAAGGGUUUAAUACAUGAGGAUCACCCAUGUCAUGUGUCAUAAUUACC	33	26		
CACAAGAAAGUCGAAGGUUGAAGUAGAAGGACAAUAACAUGACAUGAGGAUCACCCAUGUGCCAUGUAGGAUAUGCUUUAAUCG	8.54	8.34		
CACCGUUACAGAGGAUAUCGUACAUGAGGAUCACCCAUGUAAUAAAUGAGAAUUUCGGAUGUAUGCGAGAAGGCUGGAAUCGGC	28.5	36.1		
CACGGUGAUGUAGGAUAUACGCUGGAAUACAGCGUAGAAGGACAUGAGGAUCACCCAUGUAAAGUGUCUCCGAAUAACACCGUG	33.8	63.3		
CACGUACAUGAGGAUCACCCAUGUUAGGAUAUGUUUACCGGAAGGCAUUCUUGGGUAAACAGAAGGGACGAAAC	22.5	31.8		
CACUGCAAUGUAGGAUAUCGACUGGAAUACAGUCGAGAAGGACAUGAGGAUCACCCAUGUACUAAUAGUGAUAAUAAAGCAGUG	14.6	54.1		
CACUGCAAUGUAGGAUAUCGACUGGAAUACAGUCGAGAAGGACAUGAGGAUCACCCAUGUACUUUGAGUGAAUAAUAAGCAGUG	15.9	59.4		
